This is a sample that favours compounds with a hit; in the whole collection about 3.8% have one here.
OX1R antag-1 – OX1R (HCRTR1) antagonists, primary screen, fluorescence, CHO/OX1R cells, Fluo-8 calcium, orexin A. Orexin/Hypocretin receptor type 1 (Homo sapiens), O43613. Fluo-8 calcium fluorescence. inhibition, % at 5 µM. 0.43% of 330,000 active. AID 434989, 2010;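 active means inhibition above its plate's threshold, mean inhibition of all tested compounds on the plate plus 3 SD, cut at about 37% in these data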;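 further: 0% = orexin A challenge wells and 100% = SB-334867-A antagonist wells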
OX1R antag-2 – antagonists of human orexin 1 receptor (OX1R); Orexin/Hypocretin receptor type 1 (Homo sapiens), O43613; OX1R-expressing cells, FRET antagonist read-out; inhibition, % at 6.6 µM; 1.8% of 330,000 active; in the data active means inhibition mostly above about 38%, no sharp cut-off; inactive means mostly below about 40%;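 further: 0% = agonist challenge alone and 100% = reference antagonist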
GPR7 antag – GPR7 receptor antagonists, primary screen, cell-based, fluorescence, single concentration; GPR7-expressing cells, fluorescence antagonist assay; inhibition, % at 4.4 µM; Neuropeptides B/W receptor type 1 (Homo sapiens), P48145; 1.1% of 290,000 active; in the data active means inhibition above about 16%, passing the limit was not always enough;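 further: cells stimulated with the agonist NPW; 0% = agonist with vehicle and 100% = vehicle without agonist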
Target sequence (P48145 whole entry, looked up): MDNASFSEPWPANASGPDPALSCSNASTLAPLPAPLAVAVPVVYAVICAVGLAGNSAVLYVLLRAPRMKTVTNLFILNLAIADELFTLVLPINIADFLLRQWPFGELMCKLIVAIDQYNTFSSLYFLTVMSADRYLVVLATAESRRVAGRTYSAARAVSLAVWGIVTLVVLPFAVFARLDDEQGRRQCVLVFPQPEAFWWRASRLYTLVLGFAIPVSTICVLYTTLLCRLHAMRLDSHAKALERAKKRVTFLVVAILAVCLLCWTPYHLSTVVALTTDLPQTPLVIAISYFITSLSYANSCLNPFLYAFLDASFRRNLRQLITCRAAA
MPTP inh – mitochondrial permeability transition pore inhibitors, primary screen, biochemical, isolated mouse mitochondria, absorbance; Ca2+ swelling absorbance, 30 min; inhibition, % at 10 µM; 1.4% of 360,000 active; AID 602449, 2012;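 active means inhibition of 50% or more, scaled per plate between neutral and stimulator controls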;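 further: 0% = DMSO wells given calcium and 100% = 1 mM EGTA wells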
CHO parental Ca – ATP-evoked calcium signal inhibitors, parental CHO, primary screen, counter-screen for OX1R antagonist project, cell-based, fluorescence, Fluo-8 calcium dye | inhibition, % at 5.6 µM | 0.63% of 330,000 active | parental CHO-K1, ATP-induced calcium, Fluo-8 fluorescence;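 active means inhibition above that plate's mean sample inhibition plus 3 SD, cut at about 26% in these data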;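 further: 0% = ATP-challenged DMSO wells and 100% = DMSO wells without ATP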
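Test system: untransfected parental CHO cell line; also added: ATP stimulus; dosing: 5.6 µM, single dose; signal: calcium-sensitive Fluo-8 fluorescence; measure: percent inhibition of ATP-evoked calcium rise, normalized to controls; benchmarks: low control ATP plus DMSO, high control DMSO only; replication: one well per compound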
* hit, by the source's call; x = no result given.

SMILES	OX1R antag-1	OX1R antag-2	GPR7 antag	MPTP inh	CHO parental Ca
COc1ccccc1CCNC(=O)c1cccc(S(=O)(=O)NCc2ccccc2)c1	-14	38	x	0	-16
CCOC(=O)c1cccc(NC(=O)CCc2nc(-c3ccc(C)cc3)no2)c1	-12	24	-17	3	-9
O=C(COC(=O)c1cccc([N+](=O)[O-])c1)c1ccc(OCc2ccccc2)cc1	53*	5	3	1	53*
CCOC(=O)CCCCC1C(CCCC(=O)OCC)C=NN1C (stereo not given)	x	x	x	-2	x
COC(=O)N/N=C(\C)c1cccs1	-10	-1	-11	4	-3
Cc1nnc2c(NCCc3ccccc3)nc3ccccc3n12	-45	3	-15	1	-21
CC1=Nc2ccccc2N=C(NC(=O)c2ccccc2)C1c1ccccc1 (stereo not given)	-26	11	-11	1	-30
O=c1c(/C=N/O)c(Nc2ccccc2)nc2ccccn12	9	73*	-12	0	0
CN1C(=O)Cc2cc(S(=O)(=O)Nc3ccc(N4CCOCC4)cc3)ccc21	-4	23	-1	0	11
CC(C)(C)C(=O)/C=c1\s/c(=C\c2ccc(-c3ccc([N+](=O)[O-])cc3)o2)c(=O)n1CC(=O)NC(N)=O	71*	9	10	1	64*
COc1ccc(Nc2ccc(C(=O)O)cc2[N+](=O)[O-])cc1	-23	55*	-6	7	1
O=C1C=C(N(CCO)Cc2ccccc2)c2ccccc2C1=O	x	x	-8	3	x
COc1cc(/C=N/NC(=O)c2ccc(COc3ccccc3Cl)o2)cc(Br)c1O	-3	-7	30*	0	6
COC(=O)Cn1c(=NC(=O)c2cc(-c3cccs3)nc3ccccc23)sc2cc(S(N)(=O)=O)ccc21	20	12	13	-1	36*
O=C(NCCc1c[nH]c2ccccc12)c1ccc(-n2cnnn2)cc1	-8	27	3	1	5
CSc1cccc(NC(=O)CCS(=O)(=O)c2cccc3nonc23)c1	-6	61	-4	-3	-8
CC(=O)N1CCN(C(=O)CSc2nnc(C)n2-c2ccccc2)CC1	0	0	-11	-1	-7
Cc1cc(NC(=O)CSc2nnc(NCc3ccccc3)s2)no1	-4	11	6	2	28
O=C(CCCN1C(=O)c2ccccc2C1=O)NCCN1C(=O)S/C(=C\c2cccs2)C1=O	-20	66*	3	9	-28
CCN(CC)c1ccc(/C=N/NC(=O)c2cccc(S(=O)(=O)Nc3ccccc3OC)c2)cc1	-11	45	-12	8	-7
O=C1CCc2ccc(NC(=O)C3CC3)cc2N1	3	16	-1	-1	-2
COc1ccc(C2SCCN2S(=O)(=O)c2ccc(F)cc2)cc1OC (stereo not given)	-9	37*	-16	2	-16
CN(C)c1ccc(NC(=O)CN2C(=O)c3ccccc3C2=O)cc1	-6	7	-13	0	-16
CCOc1ncccc1C(=O)Nc1cccc(-c2nc3cccnc3s2)c1	8	68*	-11	2	-18
Cn1c(C(C)(O)C(O)c2ccccc2)nc2ccccc21 (stereo not given)	-3	11	-12	x	-7
SMILES	OX1R antag-1	OX1R antag-2	GPR7 antag	MPTP inh	CHO parental Ca
N#Cc1cc([N+](=O)[O-])ccc1NC(=O)CSc1n[nH]c(=O)[nH]c1=O	-13	45*	x	1	-13
COCCNc1nc(-c2ccccc2)nc2ccccc12	-7	46*	-3	0	-28
CCOc1ccc(S(=O)(=O)N2CC(=O)Nc3ccccc32)cc1	2	-2	5	0	0
O=C(CSc1ccccc1)Nc1ccc(Cl)c(S(=O)(=O)N2CCOCC2)c1	12	40*	x	1	-10
COc1cc(NC(=O)CSc2ccc(-c3ccccn3)nn2)cc(OC)c1	2	60*	-9	-2	-15
Cc1ccc(/C=C2\CCC3=C2OC(N)=C(C#N)C3c2ccc(C)cc2)cc1 (stereo not given)	48*	3	2	0	41*
N/C(=N\OC(=O)CCCN1C(=O)c2ccccc2C1=O)c1ccc(Br)cc1	-16	19	-3	-2	-5
O=C(N/N=C/c1cccc([N+](=O)[O-])c1)c1cc[n+](CCO)cc1	-4	69*	-5	0	1
c1ccc(CNc2nc(-c3ccccc3)nc3ccccc23)cc1	-29	29	-22	3	-11

Compound activity as filed in PubChem BioAssay.
